{"data": "Measured values from different studies", "target": "Cyclin-dependent kinase 18 (CDK18, Homo sapiens, UniProt Q07002)", "note": "Each line is one published result; the experiments were not run side by side."}
{"Compound": "O=C(NCCCN1CCOCC1)c1ccc(Nc2nccc(-c3cc4ccccc4s3)n2)cc1", "read-out": "binding", "technique": "competition with immobilised ligand", "concentration": "1 µM", "remaining binding": "99%"}
{"Compound": "c1cncc(-c2cccc(Nc3nccc(NC4CCCCC4)n3)c2)c1", "read-out": "binding", "technique": "competition with immobilised ligand", "concentration": "10 µM", "remaining binding": "100%"}
{"Compound": "O=C(c1ccc(Nc2ncc(Cl)c(-c3cc4ccccc4s3)n2)cc1)N1CCC(N2CCCC2)CC1", "read-out": "binding", "technique": "competition with immobilised ligand", "concentration": "1 µM", "remaining binding": "64%"}
{"Compound": "CN(C)c1ncnc(-c2ccc3nc(Nc4cc(CN5CCN(C(=O)CC(F)(F)F)CC5)ccn4)[nH]c3c2)c1Cl", "read-out": "cell-free assay", "technique": "competition with immobilised ligand", "concentration": "1 µM", "remaining binding": "100%"}
{"Compound": "N[C@@H]1CCN(c2nccc(-c3cnn4ncccc34)n2)C1", "read-out": "binding", "concentration": "1 µM", "remaining binding": "100%"}
{"Compound": "CN(C)C(=O)Cn1cc(-c2nc(C3(c4ccc(-c5cnc(N)nc5)cc4)CC3)no2)cn1", "read-out": "cell-free assay", "technique": "competition with immobilised ligand", "concentration": "1 µM", "remaining binding": "83%"}
{"Compound": "CN1CCN(c2ccc(Nc3nccc(-c4cccc([N+](=O)[O-])c4)n3)cc2C(F)(F)F)CC1", "read-out": "binding", "concentration": "10 µM", "remaining binding": "56%"}
{"Compound": "CC1CCCN1c1nccc(-c2cnn3ncccc23)n1 (stereo not shown)", "read-out": "binding", "concentration": "1 µM", "remaining binding": "100%"}
{"Compound": "CC1=C(C#N)[C@@H](c2ccc3[nH]nc(C)c3c2)C(C#N)=C(c2ccc(Cl)cc2)N1", "read-out": "cell-free assay", "technique": "competition with immobilised ligand", "concentration": "1 µM", "remaining binding": "100%"}
{"Compound": "Cc1cnn2ncc(-c3ccnc(N(C)C)n3)c2c1", "read-out": "binding", "concentration": "1 µM", "remaining binding": "100%"}
{"Compound": "O=C1CCc2cc(Nc3cc(OC4CCOCC4)c([N+](=O)[O-])cc3Cl)ccc2N1", "read-out": "cell-free assay", "technique": "competition with immobilised ligand", "concentration": "1 µM", "remaining binding": "100%"}
{"Compound": "CN(C)c1nccc(-c2cnc3ncccn23)n1", "read-out": "binding", "concentration": "1 µM", "remaining binding": "100%"}
{"Compound": "CN(c1ccnc(CNc2nc(Nc3ccc4c(c3)CC(=O)N4)ncc2C(F)(F)F)n1)S(C)(=O)=O", "read-out": "cell-free assay", "technique": "competition with immobilised ligand", "concentration": "1 µM", "remaining binding": "100%"}
{"Compound": "COc1cnc(Nc2cccc(S(N)(=O)=O)c2)nc1N1CCN(c2ccccc2)C(=O)C1", "read-out": "binding", "technique": "competition with immobilised ligand", "concentration": "1 µM", "remaining binding": "100%"}
{"Compound": "C[C@@H]1CCN(c2nccc(-c3cnn4ncccc34)n2)C1", "read-out": "binding", "concentration": "1 µM", "remaining binding": "100%"}
{"Compound": "NS(=O)(=O)c1cc(NC(=O)Cc2ccccc2)ccc1Oc1cccc(Cl)c1", "read-out": "cell-free assay", "technique": "competition with immobilised ligand", "concentration": "1 µM", "remaining binding": "100%"}
{"Compound": "O=C(NCC1CCOCC1)c1n[nH]cc1NC(=O)c1c(F)cccc1F", "read-out": "binding", "technique": "competition with immobilised ligand", "concentration": "1 µM", "remaining binding": "86%"}
{"Compound": "CN(CCCC(F)(F)F)c1nccc(-c2cnn3ncccc23)n1", "read-out": "binding", "concentration": "1 µM", "remaining binding": "52%"}
{"Compound": "O=C(c1ccc(Nc2nccc(-c3cc4ccccc4s3)n2)cc1)N1CCC(N2CCCC2)CC1", "read-out": "binding", "technique": "competition with immobilised ligand", "concentration": "1 µM", "remaining binding": "100%"}
{"Compound": "C=CC(=O)N1CCC(C(=O)NCC(=O)N2CCN(c3nc(-c4cnc(N)nc4C(F)F)nc(N4CCOCC4)n3)CC2)CC1", "read-out": "binding", "technique": "competition with immobilised ligand", "concentration": "1 µM", "remaining binding": "95%"}
{"Compound": "C[C@@H](c1ccc(-n2cnc3c(N)ncnc32)cc1)N1CCc2nn(C)c(Cc3ccccc3)c2C1=O", "read-out": "binding", "technique": "competition with immobilised ligand", "concentration": "0.1 µM", "remaining binding": "100%"}
{"Compound": "COc1ncc2cc3ccccc3nc2c1C#N", "read-out": "cell-free assay", "technique": "competition with immobilised ligand", "concentration": "5 µM", "remaining binding": "90%"}
